Test results from ChEMBL document CHEMBL1147089, “Protein protein interaction inhibition (2P2I) combining high throughput and virtual screening: Application to the HIV-1 Nef protein” (Proc Natl Acad Sci U S A, 2007).
Calls of active or inactive are those of the source. The calls are words filed in the database; no cut-off is given here.

Experiments:
[1] = Binding affinity to HIV1 Nef by isothermal titration calorimetry method; set-up: species or system Human immunodeficiency virus 1
In short: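 Nef57–205 dialyzed in ITC buffer (20 mM Hepes pH 7.0, 100 mM NaCl, 5% DMSO), 15–25 μM in cell; inhibitor 300–400 μM in same buffer (DMSO 5%) injected 10–15 μl every 300 s at 25°C; heat of dilution into buffer alone subtracted; apparent KD from titration.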

COS-7 [2] = assay: Inhibition of HIV1 Nef-SH3Hck interaction in COS7 cells at 20 uM after 36 hrs by mammalian two-hybrid assay; assay type: cell-based; details: Human immunodeficiency virus 1
In short: (§1)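 Firefly luciferase reports interaction, Renilla luciferase (from GAL4–SH3Hck construct) normalizes transfection and viability; inhibition from reduced LucFF:LucRN ratio. Dose series 2–32 μM; screening at 20 μM.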

[3] = Toxicity against african green monkey COS7 cells assessed as cell viability upto 100 uM; assay type: cell-based; details: chlorocebus aethiops, cos-7
[4] = system: Human immunodeficiency virus 1; assay: Reduction of HIV1 Nef-SH3Hck protein interaction at 0.1 uM by GST pull-down method
[5] = system: Human immunodeficiency virus 1; assay: Reduction of HIV1 Nef-mediated MHC class 1 down regulation in human PBMC after 3 hrs
[6] = system: Human immunodeficiency virus 1; assay: Reduction in HIV1 Nef-mediated CD4 down regulation in human PBMC after 3 hrs
[7] = biological target: T1, DNA-binding protein inhibitor ID-1 (Homo sapiens) (UniProt P41134); assay: Reduction of Id-MyoD interaction in COS7 cells at 32 uM after 36 hrs by mammalian two-hybrid assay; assay type: cell-based; set-up: scale not given: the % may be the effect or the level left; details: COS-7
T1 sequence (whole entry): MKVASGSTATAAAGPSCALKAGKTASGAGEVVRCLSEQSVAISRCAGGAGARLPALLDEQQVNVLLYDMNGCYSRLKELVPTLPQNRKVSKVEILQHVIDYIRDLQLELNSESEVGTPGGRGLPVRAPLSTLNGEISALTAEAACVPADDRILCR
In short: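 Specificity counterscreen: Id–MyoD mammalian two-hybrid in COS7 cells, compounds at 2, 4, 8, 16, 32 μM for 36 h; read-out as normalized firefly:Renilla luciferase ratio.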

COS-7 [8] = assay: Reduction of HIV1 Nef-SH3Hck protein interaction in COS7 cells assessed as reduction of LucFF:LucRN ratio at 32 uM after 36 hrs by mammalian two-hybrid assay; assay type: cell-based; set-up: scale not given: the % may be the effect or the level left; details: Human immunodeficiency virus 1; in short: as §1

Row | SMILES | Kd [1] | inhibition (COS-7 [2]) | other results
1 | COc1cc2ccccc2c2cc([N+](=O)[O-])oc12 | 11000 nM | 53.8% | –
2 | CC(C)(C)c1ccc(OCC(=O)Nc2cccc(C(=O)O)c2)cc1 | 980 nM | 75% | Activity [3]: Non-toxic
3 | Cc1cc(OCc2nc(N)nc(N)c2-c2ccc(Cl)c(Cl)c2)ccc1[N+](=O)[O-] | – | 57.5% | –
4 | O=C(O)CCC(=O)c1ccc2ccc3cccc4ccc1c2c34 | – | 58.4% | –
5 | CN(C)c1ccc2nc3c(C(=O)O)cc(=O)c(O)c-3oc2c1 | 1300 nM | 80.4% | –
6 | c1ccc(/C(=N/Nc2nc3ccccc3s2)c2ccccn2)cc1.c1ccc(/C(=N\Nc2nc3ccccc3s2)c2ccccn2)cc1 | – | 57.2% | –
7 | CC(C)(C)c1ccc(OC(=O)Nc2ccc(O)c(C(=O)O)c2)cc1 | 1800 nM | 73.4% | Activity [4]: Active; Activity [3]: Non-toxic; Activity [5]: Dose-dependent effect; Activity [6]: inactive; Activity [7]: 17%; Activity (COS-7 [8]): 77%
8 | O=C(O)CCCc1ccc2ccc3ccccc3c2c1 | 6700 nM | 63.2% | –
